Experiment [1] relates to MT4. In words: Effective concentration require to protect MT-4 cells from human immunodeficiency virus type 1 induced cytopathogenicity was determined by MTT method. Format: functional, cell-based. A digest of the protocol: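 MT-4 cells infected with HIV-1, with test compounds added. Protection from virus-induced cytopathogenicity was read by MTT. EC50 is the concentration giving 50% protection. Values are means of three separate experiments, with variation among triplicates under 10%. Trovirdine served as the reference.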
In general terms: Damage to the host cells serves as the signal in cytopathic effect assays.

Experiment [2] has as its system MT4. The experiment in a line: Cytotoxic concentration required to reduce the viability of mock infected MT-4 cells determined by MTT method. Format: functional. The note with it: Homo sapiens. A digest of the protocol:
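Viability of mock-infected MT-4 cells, assayed in parallel with the antiviral test, read by MTT. CC50 is the concentration that lowers viability by 50%. Values are means of three separate experiments, with variation among triplicates under 10%. The highest concentration tested was 100 µM.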

The subject of experiment [3] is MT4. In words: Ratio of CC50 to that of EC50 determined in MT-4 cells. Format: functional. The method in brief:
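Selectivity index, calculated as CC50/EC50. CC50 came from MTT viability of mock-infected MT-4 cells and EC50 from MTT-read protection of HIV-1-infected MT-4 cells from cytopathogenicity, with both run in parallel. Values are means of three experiments.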

This is an account of results in ChEMBL document CHEMBL1144398, “Structure-based design, parallel synthesis, structure-activity relationship, and molecular modeling studies of thiocarbamates, new potent non-nucleoside HIV-1 reverse transcriptase inhibitor isosteres of phenethylthiazolylthiourea derivatives” (J Med Chem, 2005).

SMILES strings stand for the structures.

One may read the EC50 as the concentration at which the effect is half-maximal. The CC50 is the concentration at which the toxic effect on the cells reaches its halfway point. Read a low CC50 as harm at low concentration.

For the compound `O=C1c2ccccc2C(=O)N1CCOC(=S)Nc1ccccc1Cl`, the response in the experiment on MT4 [1] was half-maximal at 17 µM (EC50). Further, in the experiment on MT4 [2], the 50% cytotoxic concentration (CC50) was greater than 100 µM. The SI with MT4 [3] is on record as greater than 5.9.
Taken in the same sequence, the figures for `COc1ccc(NC(=S)OCCN2C(=O)c3ccccc3C2=O)cc1` were 0.03 µM, greater than 100 µM and greater than 3333.
As to `CC(=O)c1ccc(NC(=S)OCCN2C(=O)c3ccccc3C2=O)cc1`, in the experiment on MT4 [1], it took 0.14 µM to reach a half-maximal effect (EC50). This compound yielded a CC50 with MT4 [2] greater than 100 µM. In addition, the SI with MT4 [3] is greater than 714.
Regarding `CSc1cccc(NC(=S)OCCN2C(=O)c3ccccc3C2=O)c1`, the EC50 in the experiment with MT4 [1] was determined as 7 µM. The CC50 with MT4 [2] was greater than 100 µM. The SI in the experiment with MT4 [3] was greater than 14.3.
In turn, `COc1cccc(NC(=S)OCCN2C(=O)c3ccccc3C2=O)c1` returned an EC50 in the experiment with MT4 [1] of 4 µM. In the experiment on MT4 [2], this compound returned a CC50 greater than 100 µM. In the experiment on MT4 [3], the SI is on record as greater than 25.
Consider `O=C1c2ccccc2C(=O)N1CCCOC(=S)Nc1ccccc1`, for which the EC50 in the experiment on MT4 [1] is greater than 100 µM. For the same compound, in the experiment with MT4 [2], the CC50 is greater than 100 µM.
In the experiment with MT4 [1], `COC(=O)c1cccc(NC(=S)OCCN2C(=O)c3ccccc3C2=O)c1` showed an EC50 of 21 µM. Also, in the experiment with MT4 [2], the CC50 was greater than 100 µM. Besides, the SI in the experiment with MT4 [3] is greater than 4.8.
As to `O=C1c2ccccc2C(=O)N1CCOC(=S)Nc1cccc2ccccc12`, in the experiment on MT4 [1], the EC50 was 6.5 µM. The same compound had a CC50 in the experiment with MT4 [2] greater than 100 µM. In the experiment with MT4 [3], the SI was greater than 15.4.
Taken in the same sequence, the figures for `CCN(CC)c1ccc(NC(=S)OCCN2C(=O)c3ccccc3C2=O)cc1` were 1.4 µM, greater than 100 µM and greater than 71.
`O=C(O)c1ccccc1C(=O)NCCO/C(S)=N\c1cccc(Cl)c1` returned an EC50 in the experiment on MT4 [1] of 3 µM. In the experiment on MT4 [2], this compound registered a CC50 greater than 100 µM. In the experiment with MT4 [3], the SI is given as greater than 33.3.
Consider `O=C1c2ccccc2C(=O)N1CCOC(=S)Nc1cccc(C(F)(F)F)c1`, for which the response with MT4 [1] was half-maximal at 13 µM (EC50). The compound also yielded a CC50 in the experiment with MT4 [2] greater than 100 µM. Further, the SI in the experiment on MT4 [3] is listed as greater than 7.7.
Taken in the same sequence, the figures for `CN(C)c1ccc(NC(=S)OCCN2C(=O)c3ccccc3C2=O)cc1` were 0.6 µM, greater than 100 µM and greater than 167.
Compound `Cc1ccccc1/N=C(/S)OCCNC(=O)c1ccccc1C(=O)O` registered an EC50 with MT4 [1] of 27 µM. In the experiment with MT4 [2], this compound came in with a half-maximal cytotoxic concentration (CC50) greater than 100 µM. Besides, the SI with MT4 [3] was greater than 3.7.
On the same counts, the results for `Cc1cccc(NC(=S)OCCN2C(=O)c3ccccc3C2=O)c1` are 1.5 µM, greater than 100 µM and greater than 66.7.
With `O=C1c2ccccc2C(=O)N1COC(=S)Nc1ccc([N+](=O)[O-])cc1`, the EC50 in the experiment on MT4 [1] was greater than 23 µM. This compound showed a CC50 in the experiment with MT4 [2] of 23 µM.
`O=C(O)c1ccccc1C(=O)NCCO/C(S)=N\c1ccccc1` had an EC50 with MT4 [1] of 3 µM. For the same compound, the CC50 with MT4 [2] was greater than 100 µM. For the same compound, the SI in the experiment with MT4 [3] is reported as greater than 33.3.
Regarding `O=C1C2C3C=CC(C3)C2C(=O)N1CCOC(=S)Nc1ccc([N+](=O)[O-])cc1` (centres undefined), in the experiment on MT4 [1], the EC50 is greater than 100 µM. The compound also registered a cytotoxic concentration (CC50) in the experiment with MT4 [2] greater than 100 µM.
`COC(=O)c1ccccc1/N=C(/S)OCCN1C(=O)c2ccccc2C1=O`: in the experiment on MT4 [1], the EC50 was greater than 45 µM. This compound yielded a CC50 with MT4 [2] of 45 µM.
With `O=C(O)c1ccccc1C(=O)NCCO/C(S)=N\c1ccccc1F`, the EC50 with MT4 [1] amounted to 0.5 µM. For the same compound, in the experiment on MT4 [2], the CC50 was greater than 100 µM. For the same compound, in the experiment with MT4 [3], the SI is greater than 200.
Take `Cc1cccc(NC(=S)OCCNC(=O)c2ccccc2C(=O)O)c1`: the EC50 in the experiment on MT4 [1] came out at 5 µM. This compound also displayed a CC50 in the experiment with MT4 [2] greater than 100 µM. Also, the SI with MT4 [3] is greater than 20.
On the same counts, the results for `COc1ccccc1/N=C(/S)OCCNC(=O)c1ccccc1C(=O)O` are 65 µM, greater than 100 µM and greater than 1.5.
In the experiment on MT4 [1], `O=C1c2ccccc2C(=O)N1CCOC(=S)NC1CCCCC1` registered a concentration giving a half-maximal response (EC50) of 0.3 µM. The same compound gave a CC50 with MT4 [2] greater than 100 µM. Further, in the experiment with MT4 [3], the SI was greater than 333.
In the case of `COc1cccc(NC(=S)OCCNC(=O)c2ccccc2C(=O)O)c1`, the EC50 in the experiment with MT4 [1] came to 2.6 µM. In the experiment with MT4 [2], the CC50 was greater than 100 µM. For the same compound, the SI with MT4 [3] is greater than 38.5.
On the same counts, the results for `CCOC(=O)c1ccc(NC(=S)OCCN2C(=O)c3ccccc3C2=O)cc1` are 23 µM, greater than 100 µM and greater than 4.3.
As to `O=C1c2ccccc2C(=O)N1CCOC(=S)Oc1ccc(Cl)cc1`, the EC50 in the experiment with MT4 [1] is greater than 100 µM. The cytotoxic concentration (CC50) with MT4 [2] is greater than 100 µM.
On to `CC(C)c1ccc(NC(=S)OCCN2C(=O)c3ccccc3C2=O)cc1`, for which the response with MT4 [1] was half-maximal at 0.04 µM (EC50). The compound further gave a cytotoxic concentration (CC50) with MT4 [2] of 94 µM. The SI in the experiment with MT4 [3] was found to be 2350.
In the case of `O=C(O)c1ccccc1C(=O)NCCO/C(S)=N\c1ccccc1[N+](=O)[O-]`, the EC50 with MT4 [1] is greater than 100 µM. Further, in the experiment with MT4 [2], the CC50 was greater than 100 µM.
In the experiment on MT4 [1], `Cc1ccccc1/N=C(/S)OCCN1C(=O)c2ccccc2C1=O` returned an EC50 of 3.7 µM. The same compound registered a CC50 with MT4 [2] greater than 100 µM. Besides, in the experiment on MT4 [3], the SI is listed as greater than 27.
On the same counts, the results for `COc1ccccc1/N=C(/S)OCCN1C(=O)c2ccccc2C1=O` are 5.6 µM, greater than 100 µM and greater than 17.9.
Take `O=C1c2ccccc2C(=O)N1CCOC(=S)Nc1ccccc1Br`: the EC50 with MT4 [1] was found to be 14 µM. Further, the CC50 with MT4 [2] is greater than 100 µM. Also, the SI in the experiment on MT4 [3] is reported as greater than 7.1.
As for `O=C1c2ccccc2C(=O)N1CCO/C(S)=N\c1ccccc1F`, in the experiment with MT4 [1], the EC50 worked out at 3 µM. In the experiment with MT4 [2], this compound came in with a CC50 greater than 100 µM. Besides, the SI in the experiment with MT4 [3] is listed as greater than 33.
Regarding `Cc1ccc(OC(=S)OCCN2C(=O)c3ccccc3C2=O)cc1`, in the experiment on MT4 [1], the EC50 was greater than 100 µM. The compound further returned a 50% cytotoxic concentration (CC50) in the experiment on MT4 [2] greater than 100 µM.
For `O=C1c2ccccc2C(=O)N1CCOC(=S)Nc1cccc(Cl)c1`, the midpoint of the response in the experiment with MT4 [1], the EC50, lay at 2 µM. Moreover, the half-maximal cytotoxic concentration (CC50) in the experiment with MT4 [2] is greater than 100 µM. In addition, the SI with MT4 [3] was greater than 50.
Taken in the same sequence, the figures for `CCOc1ccc(NC(=S)OCCN2C(=O)c3ccccc3C2=O)cc1` were 7 µM, greater than 100 µM and greater than 14.3.
On the same counts, the results for `O=C1c2ccccc2C(=O)N1CCO/C(S)=N\c1ccccc1C(F)(F)F` are 65 µM, greater than 100 µM and greater than 1.5.
Turning to `O=C1c2ccccc2C(=O)N1CCO/C(S)=N\c1ccccc1[N+](=O)[O-]`, the EC50 in the experiment on MT4 [1] was greater than 100 µM. For the same compound, the 50% cytotoxic concentration (CC50) in the experiment on MT4 [2] was greater than 100 µM.
As to `O=C1c2ccccc2C(=O)N1CCOC(=S)Nc1cccc([N+](=O)[O-])c1`, the EC50 with MT4 [1] worked out at 0.6 µM. The compound also displayed a CC50 with MT4 [2] greater than 100 µM. Moreover, in the experiment with MT4 [3], the SI is given as greater than 167.
In the case of `O=C1c2ccccc2C(=O)N1CCOC(=S)Nc1ccc(C(F)(F)F)cc1`, a half-maximal response with MT4 [1] (EC50) required 0.04 µM. In the experiment on MT4 [2], the CC50 is greater than 100 µM. Also, the SI in the experiment on MT4 [3] is listed as greater than 2500.
Compound `CC(C)c1ccccc1/N=C(/S)OCCN1C(=O)c2ccccc2C1=O` gave an EC50 in the experiment with MT4 [1] of 43 µM. The CC50 in the experiment on MT4 [2] was greater than 100 µM. The SI in the experiment on MT4 [3] was greater than 2.3.
Taken in the same sequence, the figures for `CC(=O)c1cccc(NC(=S)OCCN2C(=O)c3ccccc3C2=O)c1` were 4.3 µM, greater than 100 µM and greater than 23.
The compound `COC(=O)c1ccccc1/N=C(/S)OCCNC(=O)c1ccccc1C(=O)O` registered an EC50 with MT4 [1] greater than 100 µM. Also, the CC50 with MT4 [2] was greater than 100 µM.
Compound `COC(=O)c1cccc(NC(=S)OCCNC(=O)c2ccccc2C(=O)O)c1` registered an EC50 with MT4 [1] greater than 100 µM. In the experiment on MT4 [2], this compound returned a CC50 greater than 100 µM.
Take `CCc1ccc(NC(=S)OCCN2C(=O)c3ccccc3C2=O)cc1`: it took 0.08 µM to reach a half-maximal effect with MT4 [1] (EC50). In the experiment on MT4 [2], this compound had a CC50 greater than 100 µM. Further, the SI in the experiment on MT4 [3] is on record as greater than 1250.
